ChEMBL document CHEMBL4428050, “Design, Synthesis, and Biological Evaluation of Substituted Pyrimidines as Potential Phosphatidylinositol 3-Kinase (PI3K) Inhibitors” (J Med Chem, 2016)
Each block holds one molecule with its values, some of them ahead of it.

Legend:
[1] = Inhibition of PI3K p110alpha/p85 (unknown origin) using PIP2/ATP as substrate after 1 hr by kinase glo luminescent assay; set-up: species or system Homo sapiens
In short: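 PI3K p110α activity read by Kinase-Glo Plus luminescence. IC50 is the mean of triplicate measurements.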

BGC-823 = assay: Antiproliferative activity against human BGC823 cells after 72 hrs by CCK8 assay; type: functional, cell-based
HeLa = assay: Antiproliferative activity against human HeLa cells after 72 hrs by CCK8 assay; type: functional, cell-based
MCF7 = assay: Antiproliferative activity against human MCF7 cells after 72 hrs by CCK8 assay; type: functional, cell-based
MOLT-4 = assay: Antiproliferative activity against human MOLT4 cells after 72 hrs by CCK8 assay; type: functional, cell-based
DU-145 = assay: Antiproliferative activity against human DU145 cells after 72 hrs by CCK8 assay; type: functional, cell-based
U-937 = assay: Antiproliferative activity against human U937 cells after 72 hrs by CCK8 assay; type: functional, cell-based
K562 = assay: Antiproliferative activity against human K562 cells after 72 hrs by CCK8 assay; type: functional, cell-based
SK-BR-3 = assay: Antiproliferative activity against human SK-BR-3 cells after 72 hrs by CCK8 assay; type: functional, cell-based; conditions: SK-BR-3, 72 h
A549 = assay: Antiproliferative activity against human A549 cells after 72 hrs by CCK8 assay; type: functional, cell-based
NCI-N87 = assay: Antiproliferative activity against human NCI-N87 cells after 72 hrs by CCK8 assay; type: functional, cell-based
Bel-7402 = assay: Antiproliferative activity against human Bel7402 cells after 72 hrs by CCK8 assay; type: functional, cell-based; conditions: Bel-7402, 72 h
SGC-7901 = assay: Antiproliferative activity against human SGC7901 cells after 72 hrs by CCK8 assay; type: functional, cell-based; conditions: SGC-7901, 72 h
PANC-1 = assay: Antiproliferative activity against human PANC1 cells after 72 hrs by CCK8 assay; type: functional, cell-based; conditions: Homo sapiens, PANC-1, 72 h
HT-1080 = assay: Antiproliferative activity against human HT1080 cells after 72 hrs by CCK8 assay; type: functional, cell-based; conditions: HT-1080, 72 h
A-431 = assay: Antiproliferative activity against human A431 cells after 72 hrs by CCK8 assay; type: functional, cell-based; conditions: Homo sapiens, A-431, 72 h
Huh-7 = assay: Antiproliferative activity against human HuH7 cells after 72 hrs by CCK8 assay; type: functional, cell-based; conditions: Huh-7, 72 h

Structure (SMILES): C[C@@H]1CN(c2nc(-c3cnc(N)cc3C(F)(F)F)nc(N3C[C@H]4C[C@@H]3CO4)n2)C[C@H](C)O1
IC50 [1]: 9530 nM

Structure (SMILES): Oc1cccc(-c2nc(N3CCOCC3)c3oc4ncccc4c3n2)c1 [PI-103]
IC50 [1]: 7.4 nM

Structure (SMILES): CS(=O)(=O)N1CCN(c2nc(-c3cnc(N)cc3C(F)(F)F)cc(N3CCOCC3)n2)CC1
IC50 (BGC-823; Homo sapiens, BGC-823, 72 h): 3640 nM
IC50 (HeLa; Homo sapiens, HeLa, 72 h): 4040 nM
IC50 [1]: 23 nM
IC50 (MCF7; Homo sapiens, MCF7, 72 h): 4390 nM
IC50 (MOLT-4; Homo sapiens, MOLT-4, 72 h): 1110 nM
IC50 (DU-145; Homo sapiens, DU-145, 72 h): 6560 nM
IC50 (U-937; Homo sapiens, U-937, 72 h): 1990 nM
IC50 (K562; Homo sapiens, K562, 72 h): 3640 nM
IC50 (SK-BR-3): 1590 nM
IC50 (A549; Homo sapiens, A549, 72 h): 2950 nM

Structure (SMILES): Nc1ncc(-c2cc(N3CCOCC3)nc(N3C[C@H]4OCCO[C@@H]4C3)n2)cn1 (racemic)
IC50 [1]: 128 nM

Structure (SMILES): Nc1cc(C(F)(F)F)c(-c2cc(N3CCOCC3)nc(N3C[C@@H]4OCCO[C@H]4C3)n2)cn1
IC50 (BGC-823; bgc-823): 2790 nM
IC50 (HeLa; hela): 2450 nM
IC50 [1]: 35 nM
IC50 (MCF7; mcf7): 3820 nM
IC50 (MOLT-4; molt-4): 970 nM
IC50 (DU-145; du-145): 4860 nM
IC50 (U-937; u-937): 1510 nM
IC50 (K562; k562): 2560 nM
IC50 (SK-BR-3): 1600 nM
IC50 (A549; a549): 2490 nM

Structure (SMILES): Nc1cc(C(F)(F)F)c(-c2nc(N3CCOCC3)nc(N3C[C@H]4OCCO[C@@H]4C3)n2)cn1 (racemic)
IC50 (BGC-823; Homo sapiens, BGC-823, 72 h): 9570 nM
IC50 (NCI-N87; nci-n87): 770 nM
IC50 (HeLa; hela): > 10000 nM
IC50 [1]: 32 nM
IC50 (MCF7; Homo sapiens, MCF7, 72 h): 8150 nM
IC50 (Bel-7402): 5900 nM
IC50 (SGC-7901): 4460 nM
IC50 (MOLT-4; Homo sapiens, MOLT-4, 72 h): 1210 nM
IC50 (DU-145; du-145): 3300 nM
IC50 (PANC-1): 6230 nM
IC50 (U-937; Homo sapiens, U-937, 72 h): 3050 nM
IC50 (K562; k562): > 10000 nM
IC50 (HT-1080): 10000 nM
IC50 (A-431): > 10000 nM
IC50 (A549; Homo sapiens, A549, 72 h): 4030 nM
IC50 (Huh-7): 5660 nM

Structure (SMILES): Nc1cc(C(F)(F)F)c(-c2ccc3c(N4CCOCC4)nc(N4CCOCC4)nc3c2)cn1
IC50 [1]: > 10000 nM

Structure (SMILES): C[C@@H]1CN(c2nc(-c3cnc(N)cc3C(F)(F)F)nc(N3C[C@@H]4OCCO[C@@H]4C3)n2)C[C@H](C)O1
IC50 [1]: > 10000 nM

Structure (SMILES): Nc1cc(C(F)(F)F)c(-c2cc(N3CCOCC3)nc(NCCN3CCOCC3)n2)cn1
IC50 [1]: 568 nM

Structure (SMILES): C[C@@H]1CN(c2nc(N3C[C@@H](C)O[C@@H](C)C3)c3ccc(-c4cnc(N)cc4C(F)(F)F)cc3n2)C[C@H](C)O1
IC50 [1]: > 10000 nM

Structure (SMILES): C[C@@H]1CN(c2nc(-c3cnc(N)cc3C(F)(F)F)nc(N3C[C@@H](C)O[C@@H](C)C3)n2)C[C@H](C)O1
IC50 [1]: > 10000 nM

Structure (SMILES): Nc1cc(C(F)(F)F)c(-c2cc(N3CCOCC3)nc(Nc3ccc(N4CCOCC4)cc3)n2)cn1
IC50 (BGC-823; Homo sapiens, BGC-823, 72 h): 8360 nM
IC50 (HeLa; Homo sapiens, HeLa, 72 h): 6910 nM
IC50 [1]: 26 nM
IC50 (MCF7; Homo sapiens, MCF7, 72 h): 9410 nM
IC50 (MOLT-4; Homo sapiens, MOLT-4, 72 h): 1770 nM
IC50 (DU-145; Homo sapiens, DU-145, 72 h): > 10000 nM
IC50 (U-937; Homo sapiens, U-937, 72 h): 3480 nM
IC50 (K562; Homo sapiens, K562, 72 h): 8810 nM
IC50 (SK-BR-3): 2670 nM
IC50 (A549; Homo sapiens, A549, 72 h): 7790 nM

Continued, in another order:

IC50 [1]: 896 nM
IC50 (DU-145; Homo sapiens, DU-145, 72 h): > 10000 nM
IC50 (K562; Homo sapiens, K562, 72 h): > 10000 nM
Structure (SMILES): Nc1cc(C(F)(F)F)c(-c2cc(N3C[C@@H]4OCCO[C@@H]4C3)nc(N3CCOCC3)n2)cn1

IC50 [1]: 5750 nM
Structure (SMILES): C[C@@H]1CN(c2cc(-c3cnc(N)cc3C(F)(F)F)nc(N3C[C@@H]4OCCO[C@@H]4C3)n2)C[C@H](C)O1

IC50 (BGC-823; Homo sapiens, BGC-823, 72 h): 6590 nM
IC50 (HeLa; Homo sapiens, HeLa, 72 h): 7530 nM
IC50 [1]: 61 nM
IC50 (MCF7; Homo sapiens, MCF7, 72 h): 7470 nM
IC50 (MOLT-4; Homo sapiens, MOLT-4, 72 h): 1960 nM
IC50 (DU-145; Homo sapiens, DU-145, 72 h): 15000 nM
IC50 (U-937; Homo sapiens, U-937, 72 h): 3380 nM
IC50 (K562; Homo sapiens, K562, 72 h): 6340 nM
IC50 (SK-BR-3): 3470 nM
IC50 (A549; Homo sapiens, A549, 72 h): 6400 nM
Structure (SMILES): Nc1cc(C(F)(F)F)c(-c2cc(N3CCOCC3)nc(N3C[C@H]4OCCO[C@@H]4C3)n2)cn1

IC50 [1]: > 10000 nM
Structure (SMILES): C[C@@H]1CN(c2cc(-c3cnc(N)cc3C(F)(F)F)nc(N3C[C@@H](C)O[C@@H](C)C3)n2)C[C@H](C)O1

IC50 [1]: 224 nM
Structure (SMILES): C[C@@H]1CN(c2cc(-c3cnc(N)cc3C(F)(F)F)nc(N3CCOCC3)n2)C[C@H](C)O1

IC50 (BGC-823; Homo sapiens, BGC-823, 72 h): 1410 nM
IC50 (HeLa; Homo sapiens, HeLa, 72 h): 1810 nM
IC50 [1]: 91 nM
IC50 (MCF7; Homo sapiens, MCF7, 72 h): 1410 nM
IC50 (Bel-7402): 1640 nM
IC50 (SGC-7901): 1240 nM
IC50 (MOLT-4; Homo sapiens, MOLT-4, 72 h): 420 nM
IC50 (DU-145; Homo sapiens, DU-145, 72 h): 1410 nM
IC50 (PANC-1): 1380 nM
IC50 (U-937; Homo sapiens, U-937, 72 h): 570 nM
IC50 (K562; Homo sapiens, K562, 72 h): 2680 nM
IC50 (HT-1080): 1980 nM
IC50 (A-431): 2290 nM
IC50 (A549; Homo sapiens, A549, 72 h): 1890 nM
IC50 (Huh-7): 1210 nM
Structure (SMILES): C[C@@H]1CN(c2nc(-c3cnc(N)cc3C(F)(F)F)cc(N3CCOCC3)n2)C[C@H](C)O1
IC50 (NCI-N87; Homo sapiens, NCI-N87, 72 h): 520 nM
